Data taken from ChEMBL document CHEMBL5120833, “Structure-based design of novel donepezil-like hybrids for a multi-target approach to the therapy of Alzheimer's disease” (Eur J Med Chem, 2022).
pIC50: −log10 of the molar value. Activity calls are given as the source filed them. No cut-off for these calls is given here.

How the values were obtained:
Acetylcholinesterase [1] = target: T1, Acetylcholinesterase (Homo sapiens, UniProt P22303); experiment: Inhibition of human AChE by Ellman's spectrophotometric method
T1 sequence (P22303 whole entry): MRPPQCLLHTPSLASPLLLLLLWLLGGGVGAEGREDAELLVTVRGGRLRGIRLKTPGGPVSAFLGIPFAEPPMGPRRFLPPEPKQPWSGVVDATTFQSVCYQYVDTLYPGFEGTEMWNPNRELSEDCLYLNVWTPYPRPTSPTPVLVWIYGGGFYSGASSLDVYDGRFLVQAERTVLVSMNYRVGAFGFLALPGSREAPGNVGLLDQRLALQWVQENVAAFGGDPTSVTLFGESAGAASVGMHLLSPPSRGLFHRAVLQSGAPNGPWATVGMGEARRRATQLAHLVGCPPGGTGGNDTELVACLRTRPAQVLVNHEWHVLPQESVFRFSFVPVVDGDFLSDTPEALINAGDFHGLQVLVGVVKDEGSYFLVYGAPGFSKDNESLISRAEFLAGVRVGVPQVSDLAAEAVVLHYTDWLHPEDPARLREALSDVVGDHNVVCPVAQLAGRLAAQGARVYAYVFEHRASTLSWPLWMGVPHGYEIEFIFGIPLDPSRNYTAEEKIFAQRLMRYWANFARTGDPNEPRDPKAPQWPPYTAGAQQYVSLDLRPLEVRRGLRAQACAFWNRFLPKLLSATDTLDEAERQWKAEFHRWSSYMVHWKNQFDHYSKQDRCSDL

Cholinesterase [2] = target: T2, Cholinesterase (Homo sapiens, UniProt P06276); experiment: Inhibition of human BuChE by Ellman's spectrophotometric method
T2 sequence (P06276 whole entry): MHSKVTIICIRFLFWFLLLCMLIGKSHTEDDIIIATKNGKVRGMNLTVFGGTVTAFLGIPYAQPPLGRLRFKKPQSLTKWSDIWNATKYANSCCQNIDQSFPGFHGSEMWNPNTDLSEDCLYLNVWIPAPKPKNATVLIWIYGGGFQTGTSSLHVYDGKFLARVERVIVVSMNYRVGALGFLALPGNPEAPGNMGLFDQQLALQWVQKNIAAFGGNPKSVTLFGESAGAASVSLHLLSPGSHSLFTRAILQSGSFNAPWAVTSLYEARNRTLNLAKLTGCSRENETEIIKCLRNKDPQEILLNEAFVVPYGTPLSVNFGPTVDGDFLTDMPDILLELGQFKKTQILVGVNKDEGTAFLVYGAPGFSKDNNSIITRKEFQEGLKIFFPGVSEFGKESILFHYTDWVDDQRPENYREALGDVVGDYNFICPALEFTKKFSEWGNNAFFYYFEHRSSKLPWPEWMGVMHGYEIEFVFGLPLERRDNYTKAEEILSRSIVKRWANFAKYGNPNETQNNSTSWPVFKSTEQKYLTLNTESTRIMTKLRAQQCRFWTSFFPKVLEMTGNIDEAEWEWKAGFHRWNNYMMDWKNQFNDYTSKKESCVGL
Summary of the method: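 Human BChE, modified Ellman spectrophotometric assay in 96-well format. Incubations were run in duplicate. IC50 was determined for inhibitors giving >60% inhibition, from seven final concentrations (10⁻⁵ to 10⁻¹¹ M) diluted in work buffer from a 1000 μM DMSO stock. Values are the mean ± SEM of three independent experiments.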

[3] = target: T3, Fatty-acid amide hydrolase 1 (Homo sapiens, UniProt O00519); experiment: Inhibition of human recombinant FAAH using AMC-AA as substrate preincubated with enzyme for 10 mins followed by substrate addition for 2 hrs by fluorometric analysis
T3 sequence (O00519 whole entry): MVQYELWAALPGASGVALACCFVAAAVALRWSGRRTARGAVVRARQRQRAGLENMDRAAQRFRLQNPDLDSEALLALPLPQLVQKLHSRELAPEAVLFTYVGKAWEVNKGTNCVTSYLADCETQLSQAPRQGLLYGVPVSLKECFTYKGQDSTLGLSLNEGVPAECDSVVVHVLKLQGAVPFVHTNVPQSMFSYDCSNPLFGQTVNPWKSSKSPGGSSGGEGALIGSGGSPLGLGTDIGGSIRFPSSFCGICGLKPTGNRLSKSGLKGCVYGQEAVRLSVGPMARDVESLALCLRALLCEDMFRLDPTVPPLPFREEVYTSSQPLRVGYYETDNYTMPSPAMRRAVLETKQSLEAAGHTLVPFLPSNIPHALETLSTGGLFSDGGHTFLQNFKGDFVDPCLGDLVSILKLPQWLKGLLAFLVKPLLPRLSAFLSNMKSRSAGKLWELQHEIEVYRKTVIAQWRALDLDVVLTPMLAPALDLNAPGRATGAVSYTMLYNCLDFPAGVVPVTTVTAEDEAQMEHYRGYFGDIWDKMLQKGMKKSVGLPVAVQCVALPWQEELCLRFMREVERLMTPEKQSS
Summary of the method: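 Human recombinant FAAH preincubated with inhibitor at several concentrations for 10 min at room temperature with orbital shaking in Tris-HCl 125 mM, Na2EDTA 1 mM, pH 9.0. AMC-AA substrate (5 µM final) added, then 2 h at 37 °C with fluorescence read every 30 s (ex 340, em 450 nm). Percent inhibition taken against no-inhibitor and no-enzyme wells. IC50 given as mean ± SEM of at least two independent triplicate runs.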

[4] = target: Amyloid-beta precursor protein (Homo sapiens) (UniProt P05067); experiment: Inhibition of amyloid beta (1 to 40) (unknown origin) aggregation at 100 uM incubated for 2 hrs by Thioflavin T based fluorometric assay
Amyloid-beta precursor protein (Homo sapiens), sequence (P05067 whole entry): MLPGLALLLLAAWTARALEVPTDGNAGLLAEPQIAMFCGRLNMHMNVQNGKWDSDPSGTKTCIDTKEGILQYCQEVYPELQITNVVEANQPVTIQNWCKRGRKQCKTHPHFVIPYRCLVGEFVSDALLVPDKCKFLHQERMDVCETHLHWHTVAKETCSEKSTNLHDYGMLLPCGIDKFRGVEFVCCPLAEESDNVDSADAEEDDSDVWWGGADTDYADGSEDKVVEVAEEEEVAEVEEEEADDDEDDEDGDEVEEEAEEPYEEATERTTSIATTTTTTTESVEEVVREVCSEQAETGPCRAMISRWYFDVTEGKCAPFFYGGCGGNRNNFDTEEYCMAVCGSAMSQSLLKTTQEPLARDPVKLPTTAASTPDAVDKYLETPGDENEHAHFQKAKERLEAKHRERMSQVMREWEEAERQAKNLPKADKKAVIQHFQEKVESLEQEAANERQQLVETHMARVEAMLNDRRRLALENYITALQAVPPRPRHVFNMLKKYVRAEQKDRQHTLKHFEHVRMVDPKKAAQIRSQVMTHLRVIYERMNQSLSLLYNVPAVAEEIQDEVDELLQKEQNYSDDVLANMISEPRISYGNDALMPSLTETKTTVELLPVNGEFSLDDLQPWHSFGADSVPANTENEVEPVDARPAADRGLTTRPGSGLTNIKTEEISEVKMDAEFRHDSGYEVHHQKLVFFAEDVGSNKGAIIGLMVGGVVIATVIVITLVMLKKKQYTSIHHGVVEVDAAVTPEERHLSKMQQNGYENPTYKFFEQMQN
Summary of the method: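 Aβ40 (30 µM final) co-incubated with inhibitor (100 µM final) in PBS pH 7.4 containing 2% HFIP, 2 h at 25 °C. Thioflavin T (25 µM) then added and fluorescence read. Run in triplicate, reported as mean ± SEM.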

[5] = Cytotoxicity against human SH-SY5Y cells assessed as inhibition of cell viability incubated for 24 hrs by MTT assay; format: toxicity, cell-based
Summary of the method: (§1)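 Cells from ATCC; SH-SY5Y grown in 1:1 MEM/Ham's F12, HepG2 in MEM with NEAA, both with 10% heat-inactivated FBS, glutamine, penicillin-streptomycin, 37 °C, 5% CO2. Seeded 10,000-25,000 cells/well, next day exposed to half-log serial dilutions (100 µM to 100 nM) in 1% DMSO final, with untreated controls. After 24 or 48 h, MTT 0.5 mg/mL for 3–4 h at 37 °C; formazan dissolved in DMSO/EtOH 1:1, absorbance 570 nm.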

[6] = Cytotoxicity against human SH-SY5Y cells assessed as inhibition of cell viability incubated for 48 hrs by MTT assay; format: toxicity, cell-based; summary of the method: as §1
[7] = Cytotoxicity against human HepG2 cells assessed as inhibition of cell viability incubated for 24 hrs by MTT assay; format: toxicity, cell-based; summary of the method: as §1
[8] = Cytotoxicity against human HepG2 cells assessed as inhibition of cell viability incubated for 48 hrs by MTT assay; format: toxicity, cell-based; summary of the method: as §1
Cholinesterase [9] = target: T2, Cholinesterase; experiment: Inhibition of human BuChE at 10 uM by Ellman's spectrophotometric method
Summary of the method: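 Percent inhibition of human BChE at a fixed 10 μM inhibitor concentration, by modified Ellman spectrophotometric assay in 96-well format. Incubations were run in duplicate. Values are the mean ± SEM of three independent experiments.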

Acetylcholinesterase [10] = target: T1, Acetylcholinesterase; experiment: Potency index, ratio of donepezil IC50 to test compound IC50 for inhibition of human AChE by Ellman's spectrophotometric method
Homo sapiens = species: Homo sapiens; experiment: Selectivity index, ratio of IC50 for human BuChE to IC50 for human AChE
Cholinesterase [11] = target: T2, Cholinesterase; experiment: Potency index, ratio of donepezil IC50 to test compound IC50 for inhibition of human BuChE by Ellman's spectrophotometric method
[12] = Metal chelating activity assessed as Cu2+-compound complex formation by measuring global formation constant, log(beta)(CumHhLl) in 30% DMSO/water medium by pH potentiometric analysis
Summary of the method: (§2)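 Cu2+ binding measured by pH-potentiometric titration in 30% w/w DMSO/H2O at 25.0 ± 0.1 °C, ionic strength 0.1 M KCl, with 0.08 M KOH as titrant. Ligand concentration was 4.4×10^-4 M, with Cu:L ratios of 0:1, 1:1 and 1:2. Glass and Ag/AgCl electrodes were checked by HCl/KOH calibration (Gran's method), pKw 14.66. Protonation and complex stability constants came from fitting the data to an equilibrium model.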

[13] = Metal chelating activity assessed as Cu2+-compound complex formation at Cu2+:compound concentration ratio of 1:1 to 1:2 in 30% DMSO/water medium by pH potentiometric analysis; summary of the method: as §2
[14] = Metal chelating activity assessed as compound-Zn2+ complex formation at compound:Zn2+ concentration ratio of 1:1 in DMSO-d6/D2O medium by 1H-NMR analysis
[15] = Metal chelating activity assessed as compound-Cu2+ complex formation at stoichiometric ratio of 1:1 in 30% w/w DMSO/H2O medium by ESI-MS spectral analysis
Summary of the method: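 ESI-MS on an ion-trap instrument in positive and negative ion modes of Cu2+:ligand 1:1 solution in 30% w/w DMSO/H2O. Ligand concentration 2.6×10^-4 M, pH 5.68. Spray voltage ±4.5 kV, capillary temperature 280 °C, N2 sheath gas.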

[16] = Protonation constant of the compound, logKi in 30% w/w DMSO/H2O medium; format: physicochemical
Summary of the method: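 pH-potentiometric titration in 30% w/w DMSO/H2O at 25.0 ± 0.1 °C, ionic strength 0.1 M KCl, titrant 0.08 M KOH, ligand 4.4×10^-4 M. Glass and Ag/AgCl electrodes conditioned in DMSO/water mixtures and calibrated by HCl/KOH titration (Gran's method); pKw 14.66. Stepwise protonation constants obtained by fitting the titration data.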

Cc1cc(Br)cc(C)c1OCC(=O)NCC1CCN(Cc2ccccc2)CC1
pIC50 (Acetylcholinesterase [1]): 6.23 | pIC50 (Cholinesterase [2]): 5.65 | pIC50 [3]: 4.54

O=C(COc1ccccc1C(F)(F)F)NCCN1CCN(Cc2ccccc2)CC1
pIC50 (Acetylcholinesterase [1]): 6.87 | pIC50 (Cholinesterase [2]): 6.30 | pIC50 [3]: 4.26

O=C(COc1ccc(Cl)cc1)NCC1CCN(Cc2ccccc2)CC1
pIC50 (Acetylcholinesterase [1]): 5.77 | pIC50 (Cholinesterase [2]): 5.25 | pIC50 [3]: 4.68 | inhibition [4]: 30% | IC50 at 24 h [5]: > 100 µM | IC50 at 48 h [6]: > 100 µM | IC50 at 24 h [7]: > 100 µM | IC50 at 48 h [8]: > 100 µM

O=C(Oc1ccc([N+](=O)[O-])cc1)N1CCN(Cc2cccc(Oc3ccccc3)c2)CC1
pIC50 [3]: 7.72

O=C(COc1ccc([N+](=O)[O-])cc1)NCCN1CCN(Cc2ccccc2)CC1
pIC50 (Acetylcholinesterase [1]): 7.38 | pIC50 [3]: 4.36 | inhibition [4]: 30%

O=C(COc1ccc(-c2ccccc2)cc1)NCC1CCN(Cc2ccccc2)CC1
pIC50 (Acetylcholinesterase [1]): 5.77 | pIC50 (Cholinesterase [2]): 5.25 | pIC50 [3]: 4.63

O=C(COc1ccc(Cc2ccccc2)cc1)NCCN1CCN(Cc2ccccc2)CC1
pIC50 (Acetylcholinesterase [1]): 6.00 | pIC50 [3]: 4.63 | inhibition (Cholinesterase [9]): 29%

COc1ccc(OCC(=O)NCC2CCN(Cc3ccccc3)CC2)cc1
pIC50 (Acetylcholinesterase [1]): 6.06 | pIC50 [3]: 4.39 | inhibition (Cholinesterase [9]): 55%

O=C(COc1ccccc1C(F)(F)F)NCC1CCN(Cc2ccccc2)CC1
pIC50 (Acetylcholinesterase [1]): 6.12 | pIC50 (Cholinesterase [2]): 5.99 | pIC50 [3]: 4.42

O=C(COc1ccc(Cc2ccccc2)cc1)NCC1CCN(Cc2ccccc2)CC1
pIC50 (Acetylcholinesterase [1]): 5.90 | pIC50 [3]: 4.66 | inhibition (Cholinesterase [9]): 37%

O=C(COc1ccc(Cl)cc1[N+](=O)[O-])NCC1CCN(Cc2ccccc2)CC1
pIC50 (Acetylcholinesterase [1]): 6.91 | pIC50 (Cholinesterase [2]): 5.33 | pIC50 [3]: 4.63

Cc1cc(Br)cc(C)c1OCC(=O)NCCN1CCN(Cc2ccccc2)CC1
pIC50 (Acetylcholinesterase [1]): 7.05 | pIC50 (Cholinesterase [2]): 5.39 | pIC50 [3]: 4.39

O=C(COc1ccc(Cl)cc1)NCCN1CCN(Cc2ccccc2)CC1
pIC50 (Acetylcholinesterase [1]): 6.72 | pIC50 (Cholinesterase [2]): 5.67 | pIC50 [3]: < 4.00 | inhibition [4]: 30%

O=C(COc1cc(F)ccc1[N+](=O)[O-])NCC1CCN(Cc2ccccc2)CC1
pIC50 (Acetylcholinesterase [1]): 6.99 | pIC50 [3]: 4.55 | inhibition (Cholinesterase [9]): 54%

O=C(COc1ccc([N+](=O)[O-])cc1)NCC1CCN(Cc2ccccc2)CC1
pIC50 (Acetylcholinesterase [1]): 6.29 | pIC50 [3]: 4.55 | inhibition (Cholinesterase [9]): 24%

O=C(COc1ccc(CCc2ccccc2)cc1)NCCN1CCN(Cc2ccccc2)CC1
pIC50 (Acetylcholinesterase [1]): 6.05 | pIC50 [3]: 4.77 | inhibition (Cholinesterase [9]): 45% | inhibition [4]: 30% | IC50 at 24 h [5]: 27.8 µM | IC50 at 48 h [6]: 34.8 µM | IC50 at 24 h [7]: 41.6 µM | IC50 at 48 h [8]: 15.8 µM

O=C(COc1ccc(Cl)cc1[N+](=O)[O-])NCCN1CCN(Cc2ccccc2)CC1
pIC50 (Acetylcholinesterase [1]): 9.10 | pIC50 (Cholinesterase [2]): 5.85 | pIC50 [3]: 4.38 | Ratio IC50 (Acetylcholinesterase [10]): 21 | Ratio IC50 (Homo sapiens): 1760 | IC50 at 24 h [5]: > 100 µM | IC50 at 48 h [6]: > 100 µM | IC50 at 24 h [7]: > 100 µM | IC50 at 48 h [8]: > 100 µM | Ratio IC50 (Cholinesterase [11]): 3 | log(activity) [12]: -1.81 | Activity [13]: Active | Activity [14]: Active | Activity [15]: Active | log(activity) [16]: 2.89

O=C(COc1cc(F)ccc1[N+](=O)[O-])NCCN1CCN(Cc2ccccc2)CC1
pIC50 (Acetylcholinesterase [1]): 8.55 | pIC50 (Cholinesterase [2]): 5.30 | pIC50 [3]: 4.30 | Ratio IC50 (Acetylcholinesterase [10]): 6 | Ratio IC50 (Homo sapiens): 1790 | IC50 at 24 h [5]: > 100 µM | IC50 at 48 h [6]: > 100 µM | IC50 at 24 h [7]: > 100 µM | IC50 at 48 h [8]: > 100 µM

O=C(COc1ccc(CCc2ccccc2)cc1)NCC1CCN(Cc2ccccc2)CC1
pIC50 (Acetylcholinesterase [1]): 6.87 | pIC50 (Cholinesterase [2]): 5.29 | pIC50 [3]: 4.62

COc1ccc(OCC(=O)NCCN2CCN(Cc3ccccc3)CC2)cc1
pIC50 (Acetylcholinesterase [1]): 6.52 | pIC50 [3]: 4.28 | inhibition (Cholinesterase [9]): 25% | inhibition [4]: 30%

O=C(COc1ccc(-c2ccccc2)cc1)NCCN1CCN(Cc2ccccc2)CC1
pIC50 (Acetylcholinesterase [1]): 6.13 | pIC50 (Cholinesterase [2]): 6.01 | pIC50 [3]: 4.19
